This is an account of results in ChEMBL document CHEMBL3739310, “Deguelins, Natural Product Modulators of NF1-Defective Astrocytoma Cell Growth Identified by High-Throughput Screening of Partially Purified Natural Product Extracts” (J Nat Prod, 2015).

The nature of assay [1]: Growth inhibition of Nf1 defective and Trp53 defective mouse K5001 cells after 2 days by XTT assay. The following applies: K5001, 2 days. (In general: Tetrazolium assays rely on reduction of a dye to a coloured formazan, in cell work by metabolically active cells.)
Assay [2] concerns KR158. The assay is described as follows: Induction of apoptosis in Nf1 defective and Trp53 defective mouse KR158 cells assessed as DNA fragmentation at 10 uM up to 48 hrs by ELISA. It is filed as functional, cell-based.
Assay [3] is described as follows: Growth inhibition of Nf1 defective and Trp53 defective mouse KR158 cells after 2 days by XTT assay. The following applies: KR158, 2 days.
Assay [4] addresses RAC-alpha serine/threonine-protein kinase (Mus musculus) (UniProt P31750). The assay is described as follows: Inhibition of AKT phosphorylation in Nf1 defective and Trp53 defective mouse K5001 cells. It is filed as cell-based.
Assay [5] can be described thus: Growth inhibition of Nf1 defective and Trp53 defective mouse K1492 cells after 2 days by XTT assay. The settings on record: K1492, 2 days.
Assay [6] can be described thus: Growth inhibition of Nf1 defective and Trp53 defective mouse primary astrocytes after 2 days by XTT assay. The following applies: Astrocyte.
Assay [7] relates to K5001. Description: Induction of apoptosis in mouse Nf1 defective and Trp53 defective K5001 cells assessed as DNA fragmentation at 10 uM up to 48 hrs by ELISA. It is filed as functional, cell-based. On the technique in general: An ELISA detects its analyte on a solid surface through an enzyme-linked reagent.
Assay [8] is described as follows: Growth inhibition of Nf1 defective and Trp53 defective mouse KR158 cells at 80 uM after 2 days by XTT assay. The following applies: KR158, 2 days, read-out: GI.
Assay [9] concerns the target RAC-alpha serine/threonine-protein kinase (Mus musculus) (UniProt P31750). The assay is described as follows: Inhibition of AKT phosphorylation in Nf1 defective and Trp53 defective mouse K1492 cells. Type of assay: cell-based.
Assay [10] can be described thus: Induction of ROS generation in Nf1 defective and Trp53 defective mouse K5001 cells at 10 uM after 6 hrs by DCFDA fluorogenic dye-based fluorimetric analysis. It is filed as functional. A digest of the protocol: (§1)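 Cells plated at 1000/well in black-wall, clear-bottom, polylysine-coated 384-well plates and treated 6 h with 10 μM compound or DMSO control. Carboxymethyl H2DCFDA (10 mM stock in DMSO) added at 25 μM final for the last 1 h. After two PBS washes, cell-associated fluorescence read bottom-mode at Ex 495/Em 529 nm. Result expressed as T/C ratio versus untreated controls, means ± SD.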

A short description of assay [11]: Induction of ROS generation in Nf1 defective and Trp53 defective mouse K1492 cells at 10 uM after 6 hrs DCFDA fluorogenic dye-based fluorimetric analysis. Type of assay: functional. An outline of the steps:
as §1

Assay [12] in a line: Induction of ROS generation in Nf1 defective and Trp53 defective mouse KR158 cells at 10 uM after 6 hrs DCFDA fluorogenic dye-based fluorimetric analysis. Type of assay: functional. An outline of the steps:
as §1

Activity calls are given as the source filed them. The rule behind the calls is not given here.

RAC-alpha serine/threonine-protein kinase (Mus musculus), sequence (P31750 whole entry): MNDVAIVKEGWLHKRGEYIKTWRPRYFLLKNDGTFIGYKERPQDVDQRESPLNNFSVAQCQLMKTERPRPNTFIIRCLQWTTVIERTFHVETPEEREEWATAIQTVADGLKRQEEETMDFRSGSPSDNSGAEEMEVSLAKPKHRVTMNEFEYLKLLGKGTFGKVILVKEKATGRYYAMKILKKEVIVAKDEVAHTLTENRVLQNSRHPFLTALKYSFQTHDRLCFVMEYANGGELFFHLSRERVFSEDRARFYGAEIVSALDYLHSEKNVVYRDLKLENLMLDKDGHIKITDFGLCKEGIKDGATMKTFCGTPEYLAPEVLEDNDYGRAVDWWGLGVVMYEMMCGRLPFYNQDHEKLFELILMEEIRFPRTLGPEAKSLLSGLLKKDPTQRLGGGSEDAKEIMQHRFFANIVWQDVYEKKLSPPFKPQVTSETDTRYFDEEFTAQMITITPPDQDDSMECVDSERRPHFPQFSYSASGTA

What is called IC50 is the concentration at which inhibition is half-maximal. Higher therefore signals a need for much substance. `COc1cc2c(cc1OC)-c1c(oc3c4c(ccc3c1=O)OC(C)(C)C=C4)CO2` [DEHYDRODEGUELIN]: the IC50 in [1] is 1200 nM; in assay [3] it was above 80 µM; in assay [5] it was above 80 µM; in assay [6], above 80 µM. Moreover, the outcome in assay [2] and in assay [7] was inactive. Also, the inhibition result in assay [4] and in assay [9] was “inactive” each time. Further, the inhibition of growth at 80 µM in assay [8] stood at 40%.

Regarding `COc1cc2c(cc1OC)[C@@H]1C(=O)c3ccc4c(c3O[C@@H]1CO2)C=CC(C)(C)O4` [DEGUELIN], the half-maximal inhibitory concentration (IC50) in assay [1] was 1200 nM; in assay [3], 12.6 µM; in assay [5] it was above 80 µM; in assay [6], above 80 µM. Further, the outcome in assay [2] and in assay [7] was inactive. For the same compound, the inhibition result in assay [4] and in [9] was “inactive” each time. Further, the “fold change (FC)” value in assay [10] is 3.5; in assay [11] it was 5.6; in assay [12], 3.9.
